According to ChEMBL document CHEMBL1158625, “Design of 1-piperazinyl-4-arylphthalazines as potent Smoothened antagonists” (Bioorg Med Chem Lett, 2010):
pIC50: −log10 of the molar value. The source made the active and inactive calls. No cut-off for these calls is given here.

Tests used:
CYP2D6 = CYP2D6 (Homo sapiens, UniProt P10635); assay: Inhibition of human CYP2D6 at 3 uM by HPLC-MS; assay type: ADME
[1] = Metabolic stability in human liver microsome assessed as compound turnover after 30 mins; assay type: ADME; conditions: liver microsomes, read-out: Stability
Procedure, shortened: (§1)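 Pooled human or rat liver microsomes (0.25 mg/mL), 37 °C, phosphate buffer pH 7.4, test compound 1 µM; NADPH 1 mM final; quenched at 0 or 30 min with organic solvent; unchanged parent by reversed-phase LC-MS/MS; percent turnover from peak area at 30 versus 0 min.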

[2] = Metabolic stability in rat liver microsome assessed as compound turnover after 30 mins; assay type: ADME; conditions: liver microsomes, read-out: Stability; procedure, shortened: as §1
CYP3A4 = CYP3A4 (Homo sapiens, UniProt P08684); assay: Inhibition of human CYP3A4 at 3 uM by HPLC-MS; assay type: ADME
CYP3A4, sequence (P08684 whole entry): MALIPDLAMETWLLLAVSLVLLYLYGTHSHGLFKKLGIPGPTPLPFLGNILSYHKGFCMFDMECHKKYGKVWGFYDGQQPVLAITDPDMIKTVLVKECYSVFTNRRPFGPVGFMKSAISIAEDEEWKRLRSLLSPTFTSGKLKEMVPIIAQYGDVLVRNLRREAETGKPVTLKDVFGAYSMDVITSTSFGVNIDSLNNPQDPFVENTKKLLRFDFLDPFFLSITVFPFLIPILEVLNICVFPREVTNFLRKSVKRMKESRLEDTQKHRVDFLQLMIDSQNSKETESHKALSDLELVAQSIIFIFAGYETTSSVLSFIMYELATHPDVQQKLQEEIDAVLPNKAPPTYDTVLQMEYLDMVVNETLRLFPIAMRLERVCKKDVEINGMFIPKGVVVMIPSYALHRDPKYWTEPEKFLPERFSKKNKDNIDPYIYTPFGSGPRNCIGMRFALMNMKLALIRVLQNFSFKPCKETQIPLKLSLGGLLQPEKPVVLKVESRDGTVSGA

[3] = Clearance in cynomolgus monkey at 0.5 mg/kg, iv; assay type: ADME, organism-based, Macaca fascicularis; set-up: dose 0.5 mg/kg, route intravenous; conditions: in vivo
[4] = Volume of distribution at steady state in cynomolgus monkey at 0.5 mg/kg, iv; assay type: ADME, organism-based, Macaca fascicularis; set-up: dose 0.5 mg/kg, route intravenous; conditions: in vivo, read-out: Vdss
[5] = Half life in cynomolgus monkey at 0.5 mg/kg, iv; assay type: ADME, organism-based, Macaca fascicularis; set-up: dose 0.5 mg/kg, route intravenous; conditions: in vivo
[6] = Oral bioavailability in cynomolgus monkey at 2 mg/kg; assay type: ADME, organism-based, Macaca fascicularis; conditions: in vivo
[7] = Volume of distribution at steady state in mouse at 1 mg/kg, iv; assay type: ADME, organism-based; set-up: dose 1 mg/kg, route intravenous; conditions: in vivo, read-out: Vdss
[8] = Half life in mouse at 1 mg/kg, iv; assay type: ADME, organism-based; set-up: dose 1 mg/kg, route intravenous; conditions: in vivo
[9] = Oral bioavailability in mouse at 2 mg/kg; assay type: ADME, organism-based; conditions: in vivo
[10] = Clearance in dog at 0.5 mg/kg, iv; assay type: ADME, organism-based, Canis lupus familiaris; set-up: dose 0.5 mg/kg, route intravenous; conditions: in vivo
[11] = Volume of distribution at steady state in dog at 0.5 mg/kg, iv; assay type: ADME, organism-based, Canis lupus familiaris; set-up: dose 0.5 mg/kg, route intravenous; conditions: in vivo, read-out: Vdss
[12] = Half life in dog at 0.5 mg/kg, iv; assay type: ADME, organism-based, Canis lupus familiaris; set-up: dose 0.5 mg/kg, route intravenous; conditions: in vivo
[13] = Oral bioavailability in dog at 2 mg/kg; assay type: ADME, organism-based, Canis lupus familiaris; conditions: in vivo
[14] = Clearance in rat at 0.5 mg/kg, iv; assay type: ADME, organism-based; set-up: dose 0.5 mg/kg, route intravenous; conditions: in vivo
[15] = Volume of distribution at steady state in rat at 0.5 mg/kg, iv; assay type: ADME, organism-based; set-up: dose 0.5 mg/kg, route intravenous; conditions: in vivo, read-out: Vdss
[16] = Half life in rat at 0.5 mg/kg, iv; assay type: ADME, organism-based; set-up: dose 0.5 mg/kg, route intravenous; conditions: in vivo
[17] = Oral bioavailability in rat at 2 mg/kg; assay type: ADME, organism-based; conditions: in vivo
[18] = Clearance in mouse at 1 mg/kg, iv; assay type: ADME, organism-based; set-up: dose 1 mg/kg, route intravenous; conditions: in vivo
Mus musculus = organism: Mus musculus; assay: Reduction in Gli1 mRNA expression in mouse skin after 6 hrs of treatment by RT-PCR; assay type: functional, organism-based
Procedure, shortened: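 Mouse hind flanks depilated with wax; five days later single oral dose 2, 20 or 100 mg/kg; skin harvested after 6 h; Gli1 RNA by quantitative real-time PCR normalized to RGS (Pitx2) RNA; four mice per group, two samples each; Dunnett's method; plasma levels also measured.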

Medulloblastoma cell = assay: Antitumor activity against mouse Ptch+/- p53-/- medulloblastoma cells xenografted Harlan nu/nu mouse at 10 mg/kg, po qd administered after 8 days tumor implantation measured after 15 days; assay type: functional, organism-based; set-up: dose 10 mg/kg
Procedure, shortened: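 Tumors from p53-/- Ptch+/- crossbred mice transplanted into immunocompromised mice; after 8 days animals randomized to compound 10 mg/kg QD oral or vehicle; tumor volume followed, reduction assessed day 15 versus treatment onset day 8; ten mice per group; Dunnett's method.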

Protein smoothened = Protein smoothened (Mus musculus, UniProt P56726); assay: Inhibition of mouse SMO expressed in NIH-3T3 cells; assay type: cell-based, NIH3T3
Protein smoothened, sequence (P56726 whole entry): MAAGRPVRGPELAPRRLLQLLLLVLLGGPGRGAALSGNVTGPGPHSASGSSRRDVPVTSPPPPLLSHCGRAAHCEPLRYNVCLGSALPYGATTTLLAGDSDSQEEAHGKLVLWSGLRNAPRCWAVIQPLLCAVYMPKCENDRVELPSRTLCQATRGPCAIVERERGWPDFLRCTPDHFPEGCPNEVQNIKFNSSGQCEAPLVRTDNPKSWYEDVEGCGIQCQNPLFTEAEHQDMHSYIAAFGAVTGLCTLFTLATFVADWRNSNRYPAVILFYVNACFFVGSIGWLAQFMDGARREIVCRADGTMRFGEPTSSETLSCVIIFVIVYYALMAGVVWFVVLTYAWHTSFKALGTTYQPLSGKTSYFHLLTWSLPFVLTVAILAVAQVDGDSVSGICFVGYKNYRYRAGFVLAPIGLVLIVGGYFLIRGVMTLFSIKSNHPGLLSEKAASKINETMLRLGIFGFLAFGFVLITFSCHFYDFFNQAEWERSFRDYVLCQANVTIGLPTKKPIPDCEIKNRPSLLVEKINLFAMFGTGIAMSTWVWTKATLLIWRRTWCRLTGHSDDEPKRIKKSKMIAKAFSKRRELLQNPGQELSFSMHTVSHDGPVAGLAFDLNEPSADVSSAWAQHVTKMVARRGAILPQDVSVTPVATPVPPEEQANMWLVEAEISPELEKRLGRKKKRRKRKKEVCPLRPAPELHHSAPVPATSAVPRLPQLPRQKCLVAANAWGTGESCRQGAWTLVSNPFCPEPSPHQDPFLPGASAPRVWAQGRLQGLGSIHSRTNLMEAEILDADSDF

CYP2D6, sequence (P10635 whole entry): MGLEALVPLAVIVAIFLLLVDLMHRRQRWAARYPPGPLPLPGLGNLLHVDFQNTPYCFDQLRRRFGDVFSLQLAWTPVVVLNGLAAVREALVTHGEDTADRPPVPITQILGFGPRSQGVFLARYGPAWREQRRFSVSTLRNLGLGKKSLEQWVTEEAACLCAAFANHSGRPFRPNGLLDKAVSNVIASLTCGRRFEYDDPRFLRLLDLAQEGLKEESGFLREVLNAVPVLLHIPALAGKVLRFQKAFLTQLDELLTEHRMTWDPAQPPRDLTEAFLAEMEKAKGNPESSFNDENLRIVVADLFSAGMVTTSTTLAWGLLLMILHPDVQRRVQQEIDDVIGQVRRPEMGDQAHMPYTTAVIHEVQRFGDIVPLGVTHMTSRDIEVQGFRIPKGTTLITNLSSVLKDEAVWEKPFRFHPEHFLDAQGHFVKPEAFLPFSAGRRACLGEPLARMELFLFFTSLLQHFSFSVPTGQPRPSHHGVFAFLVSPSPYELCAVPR

SMILES | inhibition at 3 µM (CYP2D6) [%] | metabolised at 0.5 h [1] [%] | metabolised at 0.5 h [2] [%] | inhibition at 3 µM (CYP3A4) [%] | further results
COc1ccc(-c2nnc(N3CCN(C(=O)c4ccccc4)CC3)c3ccccc23)cc1 | 19 | 27 | 22 | < 10 | 
C[C@H]1CN(c2nnc(N3CC=CC=N3)c3ccccc23)CCN1C(=O)c1ccccc1 | 15 | < 10 | < 10 | < 10 | 
C[C@H]1CN(C(=O)c2ccccc2)CCN1c1nnc(-c2ccccc2)c2ccccc12 |  | < 10 | 23 |  | 
C[C@@H]1CN(c2nnc(-c3ccccc3)c3ccccc23)CCN1C(=O)c1ccccc1 | < 10 | 17 | 21 | < 10 | 
N#Cc1cccc(-c2nnc(N3CCN(C(=O)c4ccccc4)CC3)c3ccccc23)c1 | 18 | 10 | 10 | < 10 | 
C[C@@H]1CN(C(=O)c2ccccc2)CCN1c1nnc(-c2ccccc2)c2ccccc12 | 47 | 44 | 39 | < 10 | 
C[C@@H]1CN(C(=O)c2ccccc2)CCN1c1nnc(-c2ccc(C3CC3)cc2)c2ccccc12 | < 10 | 34 | 21 | 31 | 
Cc1ccccc1-c1nnc(N2CCN(C(=O)c3ccccc3)CC2)c2ccccc12 | 24 | 90 | 40 | < 10 | 
C[C@H]1CN(c2nnc(-c3ccccn3)c3ccccc23)CCN1C(=O)c1ccccc1 | < 10 | < 10 | < 10 | < 10 | 
C[C@H]1CN(c2nnc(-c3ccc(C(F)(F)F)cc3)c3ccccc23)CCN1C(=O)c1ccccc1 | < 10 | < 10 | < 10 | 49 | 
COc1cccc(-c2nnc(N3CCN(C(=O)c4ccccc4)CC3)c3ccccc23)c1 | 19 | 43 | 33 | < 10 | 
O=C(c1nccs1)N1CCN(c2nnc(-c3ccccc3)c3ccccc23)CC1 | 89 | 48 | 25 | < 10 | 
C[C@@H]1CN(C(=O)c2ccccc2)CCN1c1nnc(-c2ccc(Cl)cc2)c2ccccc12 | 60 | 38 | 12 | < 10 | 
C[C@H]1CN(c2nnc(-c3ccncc3)c3ccccc23)CCN1C(=O)c1ccccc1 | 52 | 10 | 25 | 58 | 
CC(C)c1ccc(-c2nnc(N3CCN(C(=O)c4ccccc4)C[C@H]3C)c3ccccc23)cc1 | 20 | 41 | 73 | 14 | 
Cc1ccc(-c2nnc(N3CCN(C(=O)c4ccccc4)[C@@H](C)C3)c3ccccc23)cc1 | 10 | 38 | 43 | 13 | 
O=C(c1ccccc1)N1CCN(c2nnc(-c3ccc(F)cc3)c3ccccc23)CC1 | 29 | 17 | 10 | < 10 | 
C[C@H]1CN(c2nnc(-c3ncco3)c3ccccc23)CCN1C(=O)c1ccccc1 | 27 | 10 | 23 | < 10 | 

SMILES | inhibition at 3 µM (CYP2D6) [%] | metabolised at 0.5 h [1] [%] | metabolised at 0.5 h [2] [%] | inhibition at 3 µM (CYP3A4) [%] | further results
Cc1ccc(-c2nnc(N3CCN(C(=O)c4ccccc4)CC3)c3ccccc23)cc1 | < 10 | 45 | 72 | < 10 | 
C[C@@H]1CN(C(=O)c2ccccc2)CCN1c1nnc(-c2ccc(C#N)cc2)c2ccccc12 | < 10 | < 10 | < 10 | 12 | 
C[C@H]1CN(c2nnc(-c3ccc(Cl)cc3)c3ccccc23)CCN1C(=O)c1ccccc1 | 43 | < 10 | < 10 | 40 | 
C[C@H]1CN(c2nnc(-c3cccnc3)c3ccccc23)CCN1C(=O)c1ccccc1 | < 10 | 10 | 12 | 12 | 
O=C(c1ccccc1)N1CCN(c2nnc(-c3ccccc3Cl)c3ccccc23)CC1 | < 10 | 62 | 15 | < 10 | 
Cc1ccc(-c2nnc(N3CCN(C(=O)c4ccccc4)C[C@H]3C)c3ccccc23)cc1 | < 10 | 56 | 55 | < 10 | 
C[C@H]1CN(c2nnc(-c3ccc(F)cc3)c3ccccc23)CCN1C(=O)c1ccccc1 | 18 | 10 | 15 | 20 | 
C[C@H]1CN(c2nnc(-c3ccccc3)c3ccccc23)CCN1C(=O)c1ccccc1 | 11 | < 10 | 21 | < 10 | 
O=C(c1ccccc1)N1CCN(c2nnc(-c3ccccc3)c3ccccc23)CC1 | 11 | 19 | 12 | < 10 | 
C[C@@H]1CN(C(=O)c2ccccc2)CCN1c1nnc(-c2ccc(C(C)(C)C)cc2)c2ccccc12 | 10 | 89 | 94 | 25 | 
C[C@@H]1CN(C(=O)c2ccccc2)CCN1c1nnc(-c2ccc(C(F)(F)F)cc2)c2ccccc12 | 15 | 13 | 11 | < 10 | clearance [3]: 8.83 mL/min/kg; Vd [4]: 2.52 L/kg; half-life [5]: 4.3 h; bioavailability [6]: 31%; Vd [7]: 1.4 L/kg; half-life [8]: 3.4 h; bioavailability [9]: 65%; clearance [10]: 3.33 mL/min/kg; Vd [11]: 2.96 L/kg; half-life [12]: 10 h; bioavailability [13]: 60%; clearance [14]: 6.83 mL/min/kg; Vd [15]: 5.07 L/kg; half-life [16]: 9.5 h; bioavailability [17]: 39%; clearance [18]: 5 mL/min/kg; Activity (Mus musculus): Dose-dependent effect; Activity (Medulloblastoma cell): Active
O=C(c1ccccc1)N1CCN(c2nnc(-c3ccc(Cl)c(Cl)c3)c3ccccc23)CC1 |  | 31 | 10 | < 10 | 
C[C@@H]1CN(C(=O)c2ccccc2)CCN1c1nnc(-c2ccc(CO)cc2)c2ccccc12 | < 10 | 14 | 13 | 15 | 
O=C(c1cccs1)N1CCN(c2nnc(-c3ccccc3)c3ccccc23)CC1 |  |  |  |  | pIC50 (Protein smoothened): 7.66
O=C(c1ccccc1)N1CCN(c2nnc(-c3ccc(Cl)cc3)c3ccccc23)CC1 | 24 | 20 | 10 | 16 | 
CC(=O)N1CCN(c2nnc(-c3ccccc3)c3ccccc23)CC1 | 29 | 10 | 10 |  | 
O=C(c1ccco1)N1CCN(c2nnc(-c3ccccc3)c3ccccc23)CC1 | 48 | 43 | 32 | < 10 | 
C[C@@H]1CN(C(=O)c2ccccc2)CCN1c1nnc(-c2ccc(N(C)C)cc2)c2ccccc12 | 26 | 59 | 82 | 90 | 
